In ChEMBL document CHEMBL4665666, “Discovery and characterization of trypanocidal cysteine protease inhibitors from the 'malaria box'” (Eur J Med Chem, 2019):
pIC50: −log10 of the molar value. Activity calls are given as the source filed them. The calls are words filed in the database; no cut-off is given here.

How the values were obtained:
[1] = target: Rhodesain (Trypanosoma brucei rhodesiense) (UniProt Q95PM0); experiment: Inhibition of recombinant Trypanosoma brucei rhodesain expressed in Pichia pastoris at 10 uM using Z-FR-AMC as substrate and measured at 12 sec interval for 5 mins without preincubation by fluorimetric analysis relative to control
Rhodesain (Trypanosoma brucei rhodesiense), sequence (Q95PM0 1-450): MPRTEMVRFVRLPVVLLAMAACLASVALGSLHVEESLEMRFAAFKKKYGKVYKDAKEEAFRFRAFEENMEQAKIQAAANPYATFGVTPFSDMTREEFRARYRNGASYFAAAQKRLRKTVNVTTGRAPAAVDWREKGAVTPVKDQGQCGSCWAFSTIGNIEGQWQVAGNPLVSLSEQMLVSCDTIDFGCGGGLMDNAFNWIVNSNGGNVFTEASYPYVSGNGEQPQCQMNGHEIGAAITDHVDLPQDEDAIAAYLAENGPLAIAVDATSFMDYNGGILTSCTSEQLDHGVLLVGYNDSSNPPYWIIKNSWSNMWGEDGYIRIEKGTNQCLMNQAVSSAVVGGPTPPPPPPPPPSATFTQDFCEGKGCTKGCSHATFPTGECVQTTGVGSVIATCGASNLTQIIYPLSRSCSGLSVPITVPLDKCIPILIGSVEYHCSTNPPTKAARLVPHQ
How it was run: (§1)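 Recombinant rhodesain or cruzain (1 nM) in 0.1 M sodium acetate pH 5.5, 0.01% Triton X-100, 1 mM β-mercaptoethanol. Compound at a single concentration, either without or after 10 min enzyme pre-incubation. Z-FR-AMC 2.5 µM, read at 340/440 nm every 12 s for 5 min. Inhibition is relative to DMSO, with E-64 as positive control. Done in duplicate (primary screen) or triplicate.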

[2] = target: Cruzipain (Trypanosoma cruzi) (UniProt P25779); experiment: Inhibition of recombinant Trypanosoma cruzi cruzain at 10 uM preincubated with enzyme for 5 mins followed by substrate addition in absence of BSA relative to control
Cruzipain (Trypanosoma cruzi), sequence (P25779 123-467 limits assumed): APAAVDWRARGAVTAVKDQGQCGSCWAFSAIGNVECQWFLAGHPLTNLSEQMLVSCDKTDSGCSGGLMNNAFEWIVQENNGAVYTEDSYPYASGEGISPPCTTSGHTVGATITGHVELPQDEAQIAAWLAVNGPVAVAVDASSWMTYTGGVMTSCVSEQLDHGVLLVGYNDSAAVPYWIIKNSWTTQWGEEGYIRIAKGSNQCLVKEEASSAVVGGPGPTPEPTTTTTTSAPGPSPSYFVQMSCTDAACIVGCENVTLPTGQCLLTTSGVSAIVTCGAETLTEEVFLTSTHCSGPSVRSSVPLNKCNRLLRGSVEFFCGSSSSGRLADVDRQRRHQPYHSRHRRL
How it was run: (§2)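 For BSA sensitivity, compound was held 5 min with BSA (2 mg/mL in 0.001% Triton X-100), then 5 min with 1 nM cruzain, before substrate was added and activity monitored. Parallel runs omitted BSA under otherwise identical conditions.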

[3] = target: Cruzipain (Trypanosoma cruzi) (UniProt P25779); experiment: Inhibition of recombinant Trypanosoma cruzi cruzain at 10 uM preincubated with BSA for 5 mins followed by incubation with enzyme for 5 mins followed by substrate addition relative to control; settings: time 10.0 min; how it was run: as §2
Cruzipain [4] = target: T1, Cruzipain (Trypanosoma cruzi, UniProt P25779); experiment: Inhibition of recombinant Trypanosoma cruzi cruzain using Z-FR-AMC as substrate and measured at 12 sec interval for 5 mins without preincubation by fluorimetric analysis
T1 sequence (P25779 whole entry): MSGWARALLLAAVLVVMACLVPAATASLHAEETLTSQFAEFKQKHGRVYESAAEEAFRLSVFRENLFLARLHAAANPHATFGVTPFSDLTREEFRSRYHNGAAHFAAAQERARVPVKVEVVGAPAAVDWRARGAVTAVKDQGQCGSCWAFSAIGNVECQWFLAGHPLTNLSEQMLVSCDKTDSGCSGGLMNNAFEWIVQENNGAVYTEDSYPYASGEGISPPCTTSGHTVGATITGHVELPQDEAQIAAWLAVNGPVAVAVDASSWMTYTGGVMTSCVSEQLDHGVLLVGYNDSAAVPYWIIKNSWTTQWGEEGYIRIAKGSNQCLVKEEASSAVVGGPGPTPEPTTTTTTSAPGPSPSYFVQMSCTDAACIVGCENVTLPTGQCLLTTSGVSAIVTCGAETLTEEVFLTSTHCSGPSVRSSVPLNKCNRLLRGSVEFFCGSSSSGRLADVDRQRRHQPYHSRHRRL
How it was run: (§3)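 Cruzain (recombinant, 1 nM) in 0.1 M sodium acetate pH 5.5 with 0.01% Triton X-100 and 1 mM β-mercaptoethanol; Z-FR-AMC 2.5 µM, read at 340/440 nm every 12 s for 5 min, with or without 10 min enzyme–compound pre-incubation. […] For mechanism and Ki, 0.3–20.0 µM substrate and five inhibitor levels were used, with Lineweaver-Burk plots.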

[5] = target: Cruzipain (Trypanosoma cruzi) (UniProt P25779); experiment: Inhibition of recombinant Trypanosoma cruzi cruzain at 10 uM using Z-FR-AMC as substrate preincubated for 10 mins followed by substrate addition and measured at 12 sec interval for 5 mins by fluorimetric analysis relative to control; settings: time 15.0 min; how it was run: as §1
[6] = target: Cruzipain (Trypanosoma cruzi) (UniProt P25779); experiment: Inhibition of recombinant Trypanosoma cruzi cruzain at 10 uM preincubated for 10 mins in absence of Triton X-100 relative to control
How it was run: (§4)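 To test detergent sensitivity, cruzain was pre-incubated 10 min at room temperature with compound with no Triton X-100, 0.01% or 0.1% Triton X-100. Cleavage of Z-FR-AMC was then followed at pH 5.5 in acetate buffer. Percent inhibition was compared across detergent levels.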

[7] = target: Rhodesain (Trypanosoma brucei rhodesiense) (UniProt Q95PM0); experiment: Inhibition of recombinant Trypanosoma brucei rhodesain expressed in Pichia pastoris at 5 uM using Z-FR-AMC as substrate and measured at 12 sec interval for 5 mins without preincubation by fluorimetric analysis relative to control
How it was run: as §1, with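 “pre-incubation.” for “pre-incubation. Z-FR-AMC 2.5 µM, read at 340/440 nm every 12 s for 5 min.”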

[8] = test system: Trypanosoma brucei rhodesiense; experiment: Trypanocidal activity against Trypanosoma brucei rhodesiense STI B900 assessed as reduction in parasite viability; format: functional, organism-based
[9] = target: Cruzipain (Trypanosoma cruzi) (UniProt P25779); experiment: Inhibition of recombinant Trypanosoma cruzi cruzain at 10 uM using Z-FR-AMC as substrate and measured at 12 sec interval for 5 mins without preincubation by fluorimetric analysis relative to control; how it was run: as §1
[10] = target: Rhodesain (Trypanosoma brucei rhodesiense) (UniProt Q95PM0); experiment: Inhibition of recombinant Trypanosoma brucei rhodesain expressed in Pichia pastoris at 5 uM using Z-FR-AMC as substrate preincubated for 10 mins followed by substrate addition and measured at 12 sec interval for 5 mins by fluorimetric analysis relative to control; settings: time 15.0 min
How it was run: as §1, with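 “pre-incubation.” for “pre-incubation. Z-FR-AMC 2.5 µM, read at 340/440 nm every 12 s for 5 min.”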

[11] = target: Cruzipain (Trypanosoma cruzi) (UniProt P25779); experiment: Inhibition of recombinant Trypanosoma cruzi cruzain at 10 uM preincubated for 10 mins in presence of 0.1% Triton X-100 relative to control; how it was run: as §4
[12] = target: Cruzipain (Trypanosoma cruzi) (UniProt P25779); experiment: Inhibition of recombinant Trypanosoma cruzi cruzain at 10 uM preincubated for 10 mins in presence of 0.01% Triton X-100 relative to control; how it was run: as §4
[13] = target: Rhodesain (Trypanosoma brucei rhodesiense) (UniProt Q95PM0); experiment: Inhibition of recombinant Trypanosoma brucei rhodesain expressed in Pichia pastoris at 10 uM using Z-FR-AMC as substrate preincubated for 10 mins followed by substrate addition and measured at 12 sec interval for 5 mins by fluorimetric analysis relative to control; settings: time 15.0 min; how it was run: as §1
[14] = target: Cruzipain (Trypanosoma cruzi) (UniProt P25779); experiment: Inhibition of recombinant Trypanosoma cruzi cruzain at 5 uM using Z-FR-AMC as substrate and measured at 12 sec interval for 5 mins without preincubation by fluorimetric analysis relative to control
How it was run: as §1, with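 “pre-incubation.” for “pre-incubation. Z-FR-AMC 2.5 µM, read at 340/440 nm every 12 s for 5 min.”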

Trypanosoma cruzi [15] = experiment: Trypanocidal activity against Trypanosoma cruzi Tulahuen C4 assessed as reduction in parasite viability; format: functional, organism-based
[16] = test system: Trypanosoma brucei brucei; experiment: Trypanocidal activity against Trypanosoma brucei brucei Squib 427 assessed as reduction in parasite viability; format: functional, organism-based
[17] = target: Cruzipain (Trypanosoma cruzi) (UniProt P25779); experiment: Inhibition of recombinant Trypanosoma cruzi cruzain at 5 uM using Z-FR-AMC as substrate preincubated for 10 mins followed by substrate addition and measured at 12 sec interval for 5 mins by fluorimetric analysis relative to control; settings: time 15.0 min
How it was run: as §1, with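 “pre-incubation.” for “pre-incubation. Z-FR-AMC 2.5 µM, read at 340/440 nm every 12 s for 5 min.”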

[18] = target: Cruzipain (Trypanosoma cruzi) (UniProt P25779); experiment: Inhibition of recombinant Trypanosoma cruzi cruzain at 100 uM using Z-FR-AMC as substrate preincubated for 10 mins followed by substrate addition and measured at 12 sec interval for 5 mins by fluorimetric analysis relative to control; settings: time 15.0 min; how it was run: as §1
Cruzipain [19] = target: T1, Cruzipain; experiment: Inhibition of recombinant Trypanosoma cruzi cruzain using Z-FR-AMC as substrate preincubated for 10 mins followed by substrate addition and measured at 12 sec interval for 5 mins by fluorimetric analysis; how it was run: as §3
Trypanosoma cruzi [20] = experiment: Trypanocidal activity against Trypanosoma cruzi Y strain trypomastigotes infected in C57BL/6 mouse peritoneal macrophage assessed as reduction in number of trypomastigotes release at 50 uM and measured after day 3 to day 11 post-infection by Neubauer chamber method; format: functional, organism-based; settings: time 11.0 day
How it was run: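 Thioglycolate-elicited peritoneal macrophages from female C57BL/6 mice, 2 × 10^5/well, infected 2 h at 37°C with Y strain trypomastigotes at 5:1 (parasite:cell) and washed. They were then held with compound (3.125–50 µM) or IFN-γ 100 ng/mL. Trypomastigotes released into the supernatant were counted in a Neubauer chamber at several days after infection. Three independent experiments, each in triplicate.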

[21] = target: Cruzipain (Trypanosoma cruzi) (UniProt P25779); experiment: Inhibition of recombinant Trypanosoma cruzi cruzain at 100 uM preincubated with enzyme for 5 mins followed by substrate addition in absence of BSA relative to control; how it was run: as §2
[22] = target: Cruzipain (Trypanosoma cruzi) (UniProt P25779); experiment: Inhibition of recombinant Trypanosoma cruzi cruzain at 100 uM using Z-FR-AMC as substrate and measured at 12 sec interval for 5 mins without preincubation by fluorimetric analysis relative to control; how it was run: as §1
Rhodesain = Rhodesain (Trypanosoma brucei rhodesiense, UniProt Q95PM0); experiment: Inhibition of recombinant Trypanosoma brucei rhodesain expressed in Pichia pastoris using Z-FR-AMC as substrate preincubated for 10 mins followed by substrate addition and measured at 12 sec interval for 5 mins by fluorimetric analysis
Rhodesain, sequence (Q95PM0 whole entry): as the sequence (Q95PM0 1-450) above
How it was run: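 Rhodesain (1 nM) with Z-FR-AMC (2.5 µM) in 0.1 M sodium acetate pH 5.5, 0.01% Triton X-100, 1 mM β-mercaptoethanol, with or without 10 min enzyme-compound pre-incubation. Fluorescence read at 340/440 nm. IC50 by four-parameter nonlinear regression from at least six concentrations in triplicate, with at least two independent runs. Mean ± SEM reported.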

[23] = target: Cruzipain (Trypanosoma cruzi) (UniProt P25779); experiment: Inhibition of recombinant Trypanosoma cruzi cruzain at 100 uM preincubated for 10 mins in presence of 0.1% Triton X-100 relative to control; how it was run: as §4
[24] = target: Rhodesain (Trypanosoma brucei rhodesiense) (UniProt Q95PM0); experiment: Inhibition of recombinant Trypanosoma brucei rhodesain expressed in Pichia pastoris at 100 uM using Z-FR-AMC as substrate and measured at 12 sec interval for 5 mins without preincubation by fluorimetric analysis relative to control
How it was run: (§5)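 Run with no pre-incubation or with 10 min enzyme-compound pre-incubation. Fluorescence read at 340/440 nm. Concentration was set by solubility under assay conditions. Inhibition is against DMSO, with E-64 as positive control; triplicate.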

[25] = target: Rhodesain (Trypanosoma brucei rhodesiense) (UniProt Q95PM0); experiment: Inhibition of recombinant Trypanosoma brucei rhodesain expressed in Pichia pastoris at 100 uM using Z-FR-AMC as substrate preincubated for 10 mins followed by substrate addition and measured at 12 sec interval for 5 mins by fluorimetric analysis relative to control; settings: time 15.0 min; how it was run: as §5
[26] = target: Cruzipain (Trypanosoma cruzi) (UniProt P25779); experiment: Inhibition of recombinant Trypanosoma cruzi cruzain at 100 uM preincubated for 10 mins in absence of Triton X-100 relative to control; how it was run: as §4
[27] = target: Cruzipain (Trypanosoma cruzi) (UniProt P25779); experiment: Inhibition of recombinant Trypanosoma cruzi cruzain at 100 uM preincubated for 10 mins in presence of 0.01% Triton X-100 relative to control; how it was run: as §4
[28] = target: Cruzipain (Trypanosoma cruzi) (UniProt P25779); experiment: Inhibition of recombinant Trypanosoma cruzi cruzain at 100 uM preincubated with BSA for 5 mins followed by incubation with enzyme for 5 mins followed by substrate addition relative to control; settings: time 10.0 min; how it was run: as §2

Structure (SMILES)	inhibition [1] [%]	inhibition [5] [%]	inhibition [7] [%]	inhibition [9] [%]	inhibition [10] [%]	inhibition [13] [%]	inhibition [14] [%]	pIC50 (Trypanosoma cruzi [15])	pIC50 [16]	inhibition [17] [%]	further results
CCOc1cccc(C(=O)Nc2ccc(-c3nc4ccccc4[nH]3)cc2)c1	46	100	53.7	89	75.6	100	88.1	4.49	4.49	72.7	inhibition [2]: 97.9%; inhibition [3]: 16%; pIC50 (Cruzipain [4]): 5.59; inhibition [6]: 100%; pIC50 [8]: 4.49; inhibition [11]: 34.6%; inhibition [12]: 100%
COCCNC(=O)c1ccc(OC2CCN(Cc3ccc(F)c(F)c3)CC2)c(Cl)c1	14	66	42.1	18	83.8	81	42	4.49	4.49	74.5	inhibition [18]: 78%; pIC50 (Cruzipain [19]): 5.30; Activity (Trypanosoma cruzi [20]): Active; inhibition [21]: 79.9%; inhibition [22]: 29%; pIC50 (Rhodesain): 5.05; inhibition [23]: 78.6%; inhibition [24]: 63%; inhibition [25]: 75%; inhibition [26]: 98.3%; inhibition [27]: 68.2%; inhibition [28]: 64.7%
